Measurements: ChEMBL document CHEMBL1154770, “Betulinic acid derivatives as human immunodeficiency virus type 2 (HIV-2) inhibitors” (J Med Chem, 2009)
Active and inactive are the calls of the source. The calls are words filed in the database; no cut-off is given here.

Experiments:
[1] = Cytotoxicity against human TZM-b1 cells after 2 days; assay type: cell-based; conditions: read-out: TC50
[2] = Selectivity index, ratio of TC50 for human TZM-b1 cells to IC50 for HIV1 NL4-3 infected in human TZM-b1 cells; assay type: toxicity, cell-based; conditions: TZM-b1 cells infected with HIV1 NL4-3, read-out: Selectivity Index
Summary of the method: (§1)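 TC50 from 2-day CytoTox-Glo viability assay of compound-treated TZM-bl cells, divided by IC50 from single-round TZM-bl infection (200 TCID50 HIV-1 NL4-3 or HIV-2 KR.X3, 2-day luciferase read, 50% RLU reduction versus virus control).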

[3] = Antiviral activity against HIV2 KR X3 infected in human TZM-b1 cells assessed as reduction in luciferase activity after 2 days by luciferase reporter gene assay; assay type: functional, cell-based, Human immunodeficiency virus type 2 (isolate KR); conditions: Human immunodeficiency virus 2, X3, TZM-b1, 48 h
Summary of the method: (§2)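 Single-round infection of TZM-bl cells with 200 TCID50 of virus in the presence of graded compound concentrations. After 2 days, the medium was removed and Bright Glo reagent was added to read luciferase luminescence (RLU). IC50 is the concentration giving 50% reduction of luciferase activity relative to virus control wells.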

[4] = tested on: Human immunodeficiency virus 1; test: Antiviral activity against HIV1 NL4-3 infected in human TZM-b1 cells assessed as reduction in luciferase activity after 2 days by luciferase reporter gene assay; assay type: functional, cell-based; conditions: Human immunodeficiency virus 1, NL4-3, TZM-b1, 48 h; summary of the method: as §2
[5] = Selectivity index, ratio of TC50 for human TZM-b1 cells to IC50 for HIV2 KR X3 infected in human TZM-b1 cells; assay type: toxicity, cell-based; conditions: TZM-b1 cells infected with HIV2 KR X3, read-out: Selectivity Index; summary of the method: as §1
[6] = Ratio of IC50 for HIV2 KR X3 infected in human TZM-b1 cells to IC50 for HIV1 NL4-3 infected in human TZM-b1 cells; assay type: functional
Summary of the method: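 IC50s from single-round TZM-bl infection with 200 TCID50 HIV-1 NL4-3 or HIV-2 KR.X3, graded compound concentrations, 2-day luciferase (Bright Glo) read-out; IC50 = 50% RLU reduction versus virus control; ratio of HIV-2 to HIV-1 IC50.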

[7] = tested on: HIV-1 NL4-3 (human immunodeficiency virus 1); test: Antiviral activity against HIV1 NL4-3 infected in human TZM-b1 cells after 2 days by luciferase reporter gene assay; conditions: Human immunodeficiency virus 1, NL4-3, TZM-b1, 48 h
TZM-b1 [8] = test: Antiviral activity against HIV2 KR X3 harboring V3 loop of HIV1 YU-2 infected in human TZM-b1 cells after 2 days by luciferase reporter gene assay; assay type: functional, cell-based; conditions: Human immunodeficiency virus type 2 (isolate KR); summary of the method: as §2
TZM-b1 [9] = test: Antiviral activity against HIV2 KR X3 infected in human TZM-b1 cells after 2 days by luciferase reporter gene assay; assay type: functional, cell-based; conditions: Human immunodeficiency virus type 2 (isolate KR); summary of the method: as §2
TZM-b1 [10] = test: Inhibition of HIV1 YU-2 gp120 V3 loop assessed as inhibition of HIV2 KR X3 replication in human TZM-b1 cells; assay type: cell-based; conditions: Human immunodeficiency virus type 1 (isolate YU2)
Summary of the method: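 Single-round infection of TZM-bl cells with 200 TCID50 of HIV-2 KR.X3 chimera carrying the HIV-1 YU2 V3 loop (KR.X3-YU2/V3), in presence of graded compound concentrations. After 2 days medium removed, Bright Glo added, luciferase luminescence read; IC50 = concentration halving RLU versus virus-control wells.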

Compound | CC50 at 48 h [1] [µM] | IC50 [3] [µM] | IC50 [4] [µM] | selectivity ratio [5] | also measured
C=C(C)[C@@H]1CC[C@]2(C(=O)NCCCCC(=O)NCC(=O)O)CC[C@]3(C)[C@H](CC[C@@H]4[C@@]5(C)CC[C@H](O)C(C)(C)[C@@H]5CC[C@]43C)[C@@H]12 | > 65 | 2.6 |  |  | selectivity ratio [2]: < 2
C=C(C)[C@@H]1CC[C@]2(C(=O)NCCCCC(=O)O)CC[C@]3(C)[C@H](CC[C@@H]4[C@@]5(C)CC[C@H](O)C(C)(C)[C@@H]5CC[C@]43C)[C@@H]12 | > 72 | 0.17 | 32.8 |  | 
C=C(C)[C@@H]1CC[C@]2(C(=O)NCCCCCCCC(=O)O)CC[C@]3(C)[C@H](CC[C@@H]4[C@@]5(C)CC[C@H](O)C(C)(C)[C@@H]5CC[C@]43C)[C@@H]12 | 34.2 |  | 0.84 | < 2 | 
C=C(C)[C@@H]1CC[C@]2(C(=O)NCCCCCCCC(=O)NC(CC(C)C)[C@H](O)CC(=O)O)CC[C@]3(C)[C@H](CC[C@@H]4[C@@]5(C)CC[C@H](O)C(C)(C)[C@@H]5CC[C@]43C)[C@@H]12 (single isomer, unassigned) | 33.2 | 2.9 | 0.042 |  | Ratio IC50 [6]: 70
C=C(C)[C@@H]1CC[C@]2(C(=O)NCCCCCCNC(C)=O)CC[C@]3(C)[C@H](CC[C@@H]4[C@@]5(C)CC[C@H](O)C(C)(C)[C@@H]5CC[C@]43C)[C@@H]12 | 48.1 |  | 0.027 | < 2 | IC50 [7]: 0.027 µM
C=C(C)[C@@H]1CC[C@]2(C(=O)O)CC[C@]3(C)[C@H](CC[C@@H]4[C@@]5(C)CC[C@H](OC(=O)CC(C)(C)C(=O)O)C(C)(C)[C@@H]5CC[C@]43C)[C@@H]12 [BEVIRIMAT] | > 30 |  | 0.13 | < 2 | 
C=C(C)[C@@H]1CC[C@]2(C(=O)NCCCC(=O)NCC(=O)O)CC[C@]3(C)[C@H](CC[C@@H]4[C@@]5(C)CC[C@H](O)C(C)(C)[C@@H]5CC[C@]43C)[C@@H]12 | > 67 | 3.7 |  |  | selectivity ratio [2]: < 2
C=C(C)[C@@H]1CC[C@]2(C(=O)NCCCCCCCNC(C)=O)CC[C@]3(C)[C@H](CC[C@@H]4[C@@]5(C)CC[C@H](O)C(C)(C)[C@@H]5CC[C@]43C)[C@@H]12 | > 66 |  | 0.038 | < 2 | IC50 [7]: 0.038 µM
C=C(C)[C@@H]1CC[C@]2(C(=O)O)CC[C@]3(C)[C@H](CC[C@@H]4[C@@]5(C)CC[C@H](O)C(C)(C)[C@@H]5CC[C@]43C)[C@@H]12 [BETULINIC ACID] | > 80 |  |  | < 2 | selectivity ratio [2]: < 2
C=C(C)[C@@H]1CC[C@]2(C(=O)NCCCCCC(=O)NCC(=O)O)CC[C@]3(C)[C@H](CC[C@@H]4[C@@]5(C)CC[C@H](O)C(C)(C)[C@@H]5CC[C@]43C)[C@@H]12 | > 64 | 0.35 | 34.7 |  | Activity (TZM-b1 [8]): Dose-dependent effect; Activity (TZM-b1 [9]): Dose-dependent effect; Activity (TZM-b1 [10]): Active; IC50 [7]: 0.35 µM
C=C(C)[C@@H]1CC[C@]2(C(=O)NCCCCCC(=O)NCC(=O)NCC(=O)O)CC[C@]3(C)[C@H](CC[C@@H]4[C@@]5(C)CC[C@H](O)C(C)(C)[C@@H]5CC[C@]43C)[C@@H]12 | > 58 | 1.7 | > 58 |  | 
C=C(C)[C@@H]1CC[C@]2(C(=O)NCCCCCC(=O)N[C@@H](Cc3ccc(O)cc3)C(=O)O)CC[C@]3(C)[C@H](CC[C@@H]4[C@@]5(C)CC[C@H](O)C(C)(C)[C@@H]5CC[C@]43C)[C@@H]12 | 54.6 | 0.23 |  |  | selectivity ratio [2]: < 2
C=C(C)[C@@H]1CC[C@]2(C(=O)NCCCCCC(=O)N[C@@H](C)C(=O)O)CC[C@]3(C)[C@H](CC[C@@H]4[C@@]5(C)CC[C@H](O)C(C)(C)[C@@H]5CC[C@]43C)[C@@H]12 | > 63 | 0.37 | 48.9 |  | 
C=C(C)[C@@H]1CC[C@]2(C(=O)NCCCCCC(=O)N3CCC[C@H]3C(=O)O)CC[C@]3(C)[C@H](CC[C@@H]4[C@@]5(C)CC[C@H](O)C(C)(C)[C@@H]5CC[C@]43C)[C@@H]12 | > 60 | 0.63 | 51.4 |  | 
Cc1cn([C@H]2C[C@H](N=[N+]=[N-])[C@@H](CO)O2)c(=O)[nH]c1=O [ZIDOVUDINE] |  | 0.069 |  |  | 
C=C(C)[C@@H]1CC[C@]2(C(=O)NCCCCCCC(=O)NCC(=O)O)CC[C@]3(C)[C@H](CC[C@@H]4[C@@]5(C)CC[C@H](O)C(C)(C)[C@@H]5CC[C@]43C)[C@@H]12 | > 63 | 0.42 | 4.1 |  | 
C=C(C)[C@@H]1CC[C@]2(C(=O)NCCCCCC(=O)O)CC[C@]3(C)[C@H](CC[C@@H]4[C@@]5(C)CC[C@H](O)C(C)(C)[C@@H]5CC[C@]43C)[C@@H]12 | > 70 | 0.15 | 2 |  | 
C=C(C)[C@@H]1CC[C@]2(C(=O)NCCCCCCCC(=O)NCC(=O)O)CC[C@]3(C)[C@H](CC[C@@H]4[C@@]5(C)CC[C@H](O)C(C)(C)[C@@H]5CC[C@]43C)[C@@H]12 | 15.8 | 0.64 | 0.12 |  | 
C=C(C)[C@@H]1CC[C@]2(C(=O)NCCCCCCNC(=O)CC(=O)O)CC[C@]3(C)[C@H](CC[C@@H]4[C@@]5(C)CC[C@H](O)C(C)(C)[C@@H]5CC[C@]43C)[C@@H]12 | 34.6 |  | 0.44 | < 2 | 
C=C(C)[C@@H]1CC[C@]2(C(=O)NCCCCCCC(=O)O)CC[C@]3(C)[C@H](CC[C@@H]4[C@@]5(C)CC[C@H](O)C(C)(C)[C@@H]5CC[C@]43C)[C@@H]12 | 36.2 | 4.5 | 11.1 |  | 
C=C(C)[C@@H]1CC[C@]2(C(=O)NCCCCCNC(C)=O)CC[C@]3(C)[C@H](CC[C@@H]4[C@@]5(C)CC[C@H](O)C(C)(C)[C@@H]5CC[C@]43C)[C@@H]12 | 13.9 |  |  | < 2 | selectivity ratio [2]: < 2
C=C(C)[C@@H]1CC[C@]2(C(=O)NCCCCCCCCNC(C)=O)CC[C@]3(C)[C@H](CC[C@@H]4[C@@]5(C)CC[C@H](O)C(C)(C)[C@@H]5CC[C@]43C)[C@@H]12 | > 64 |  | 0.14 | < 2 | 
C=C(C)[C@@H]1CC[C@]2(C(=O)NCCCC(=O)O)CC[C@]3(C)[C@H](CC[C@@H]4[C@@]5(C)CC[C@H](O)C(C)(C)[C@@H]5CC[C@]43C)[C@@H]12 | 31.2 | 2.8 |  |  | selectivity ratio [2]: < 2
